ChEMBL document CHEMBL2040734, “Benzothiazoles: search for anticancer agents” (2012)

Assays:
Type in all cases: functional
HOP-62 = assay: Cytotoxicity against human HOP62 cells assessed as cell growth at 1 uM after 48 hrs by sulforhodamine B assay; conditions: HOP-62, 48 h, read-out: Activity
Outline: (§1)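 Five-dose NCI panel run at 0.01, 0.1, 1, 10 and 100 µM. Cells were in RPMI 1640 with 5% FBS and 2 mM L-glutamine, seeded at 5000–40,000 cells/well and pre-incubated 24 h. Drug was diluted from a DMSO stock into medium with 50 µg/ml gentamicin. Exposure was 48 h at 37 °C, 5% CO2. Cells were fixed with cold TCA and stained with 0.4% SRB, read at 515 nm. Percent growth came from time-zero, control and test absorbances.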

BT-549 [1] = assay: Cytotoxicity against human BT549 cells assessed as cell growth at 10 '-5 M after 48 hrs by sulforhodamine B assay; conditions: BT-549, 48 h, read-out: Activity
Outline: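 Primary NCI-60 single-dose screen at 10 µM. Cells were grown in RPMI 1640 with 5% FBS and 2 mM L-glutamine and plated 24 h before drug addition. Compound was solubilized in DMSO, then exposed for 48 h at 37 °C under 5% CO2. Cells were TCA-fixed and stained with SRB, and absorbance was read at 515 nm. Growth was expressed relative to time-zero and untreated controls.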

T47D = assay: Cytotoxicity against human T47D cells assessed as cell growth at 10 '-5 M after 48 hrs by sulforhodamine B assay; conditions: read-out: Activity
SK-OV-3 = assay: Growth inhibition of human SKOV3 cells after 48 hrs by sulforhodamine B assay; conditions: SK-OV-3, 48 h
Outline: (§2)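 Adherent NCI-60 lines were grown in RPMI 1640 with 5% FBS and 2 mM L-glutamine, plated at 5000–40,000 cells/well and preincubated 24 h. They were then exposed to five concentrations (0.01–100 µM, from a DMSO stock) for 48 h at 37 °C, 5% CO2. Cells were fixed with cold TCA (10% final, 60 min, 4 °C) and stained with 0.4% SRB. Dye was solubilized in 10 mM Tris base and A515 read. GI50 was derived from time-zero, control and treated absorbances.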

M14 [2] = assay: Cytotoxicity against human M14 cells assessed as cell growth at 0.1 uM after 48 hrs by sulforhodamine B assay; conditions: M14, 48 h, read-out: Activity
HCT-15 [3] = assay: Growth inhibition of human HCT15 cells after 48 hrs by sulforhodamine B assay; conditions: HCT-15, 48 h; outline: as §2
A549 = assay: Cytotoxicity against human A549 cells assessed as cell growth at 10 uM after 48 hrs by sulforhodamine B assay; conditions: A549, 48 h, read-out: Activity
Outline: (§3)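 NCI-60 five-dose screen. Cells were grown in RPMI 1640 with 5% FBS and 2 mM L-glutamine and preincubated 24 h. Compound (DMSO stock) was tested at 0.01, 0.1, 1, 10 and 100 µM for 48 h at 37 °C. Cells were fixed in situ with cold TCA (final 10%) and stained with 0.4% SRB. A515 was read, and percent growth was calculated against time-zero and control plates.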

NCI-H322M = assay: Cytotoxicity against human NCI-H322M cells assessed as cell growth at 1 uM after 48 hrs by sulforhodamine B assay; conditions: read-out: Activity
SNB-75 = assay: Cytotoxicity against human SNB75 cells assessed as cell growth at 10 uM after 48 hrs by sulforhodamine B assay; conditions: SNB-75, 48 h, read-out: Activity
SK-MEL-5 = assay: Cytotoxicity against human SK-MEL-5 cells assessed as cell growth at 100 uM after 48 hrs by sulforhodamine B assay; conditions: SK-MEL-5, 48 h, read-out: Activity
EKVX = assay: Cytotoxicity against human EKVX cells assessed as cell growth at 10 uM after 48 hrs by sulforhodamine B assay; conditions: read-out: Activity; outline: as §1
MCF7 [4] = assay: Cytotoxicity against human MCF7 cells assessed as cell growth at 1 uM after 48 hrs by sulforhodamine B assay; conditions: MCF7, 48 h, read-out: Activity
MDA-MB-468 = assay: Cytotoxicity against human MDA-MB-468 cells assessed as cell growth at 10 uM after 48 hrs by sulforhodamine B assay; conditions: MDA-MB-468, 48 h, read-out: Activity
UACC-62 = assay: Cytotoxicity against human UACC62 cells assessed as cell growth at 100 uM after 48 hrs by sulforhodamine B assay; conditions: UACC-62, 48 h, read-out: Activity
NCI-H226 = assay: Growth inhibition of human NCI-H226 cells after 48 hrs by sulforhodamine B assay; conditions: NCI-H226, 48 h; outline: as §2
OVCAR-4 = assay: Cytotoxicity against human OVCAR4 cells assessed as cell growth at 0.1 uM after 48 hrs by sulforhodamine B assay; conditions: OVCAR-4, 48 h, read-out: Activity
SR = assay: Cytotoxicity against human SR cells assessed as cell growth at 100 uM after 48 hrs by sulforhodamine B assay; conditions: read-out: Activity
M14 [5] = assay: Growth inhibition of human M14 cells after 48 hrs by sulforhodamine B assay; conditions: M14, 48 h; outline: as §2
HCT-15 [6] = assay: Cytotoxicity against human HCT15 cells assessed as cell growth at 10 uM after 48 hrs by sulforhodamine B assay; conditions: HCT-15, 48 h, read-out: Activity; outline: as §1
NCI/ADR-RES [7] = assay: Growth inhibition of human NCI/ADR-RES cells after 48 hrs by sulforhodamine B assay; outline: as §2
U-251 = assay: Cytotoxicity against human U251 cells assessed as cell growth at 100 uM after 48 hrs by sulforhodamine B assay; conditions: U-251, 48 h, read-out: Activity
LOX IMVI = assay: Cytotoxicity against human LOXIMVI cells assessed as cell growth at 10 uM after 48 hrs by sulforhodamine B assay; conditions: read-out: Activity
BT-549 [8] = assay: Cytotoxicity against human BT549 cells assessed as cell growth at 1 uM after 48 hrs by sulforhodamine B assay; conditions: BT-549, 48 h, read-out: Activity; outline: as §3
OVCAR-8 = assay: Cytotoxicity against human OVCAR8 cells assessed as cell growth at 0.1 uM after 48 hrs by sulforhodamine B assay; conditions: OVCAR-8, 48 h, read-out: Activity
CAKI-1 = assay: Cytotoxicity against human Caki1 cells assessed as cell growth at 100 uM after 48 hrs by sulforhodamine B assay; conditions: CAKI-1, 48 h, read-out: Activity; outline: as §3
MCF7 [9] = assay: Cytotoxicity against human MCF7 cells assessed as cell growth at 0.01 uM after 48 hrs by sulforhodamine B assay; conditions: MCF7, 48 h, read-out: Activity
MDA-MB-435 = assay: Cytotoxicity against human MDA-MB-435 cells assessed as cell growth at 10 '-5 M after 48 hrs by sulforhodamine B assay; conditions: MDA-MB-435, 48 h, read-out: Activity
786-0 = assay: Cytotoxicity against human 786-0 cells assessed as cell growth at 100 uM after 48 hrs by sulforhodamine B assay; conditions: 786-0, 48 h, read-out: Activity; outline: as §3
NCI/ADR-RES [10] = assay: Cytotoxicity against human NCI/ADR-RES cells assessed as cell growth at 0.01 uM after 48 hrs by sulforhodamine B assay; conditions: read-out: Activity

| SMILES | growth at 1 µM (HOP-62) | growth at 10 µM (BT-549 [1]) | growth at 10 µM (T47D) | LC50 (SK-OV-3) | TGI (SK-OV-3) | growth at 0.1 µM (M14 [2]) | GI50 (HCT-15 [3]) | LC50 (HCT-15 [3]) | TGI (HCT-15 [3]) | growth at 10 µM (A549) | growth at 1 µM (NCI-H322M) | growth at 10 µM (SNB-75) | growth at 100 µM (SK-MEL-5) | growth at 10 µM (EKVX) | growth at 1 µM (MCF7 [4]) | growth at 10 µM (MDA-MB-468) | growth at 100 µM (UACC-62) | GI50 (NCI-H226) | LC50 (NCI-H226) | TGI (NCI-H226) | further results |
| --- | --- | --- | --- | --- | --- | --- | --- | --- | --- | --- | --- | --- | --- | --- | --- | --- | --- | --- | --- | --- | --- |
| Clc1cccc(Cl)c1Nc1nc2cccc(Cl)c2s1 | 67% | -67.8% | -4.9% | 5.95 µM | 3.08 µM | 101% | 1.16 µM | 5.69 µM | 2.57 µM | -65% | 76% | -32% | -76% | -89% | 46% | -73% | -94% | 1.18 µM | 6.95 µM | 2.86 µM | GI50 (SK-OV-3): 1.6 µM; growth at 0.1 µM (OVCAR-4): 83%; growth at 100 µM (SR): -32%; GI50 (M14 [5]): 1.46 µM; LC50 (M14 [5]): 7.44 µM; TGI (M14 [5]): 3.29 µM; growth at 10 µM (HCT-15 [6]): -85%; GI50 (NCI/ADR-RES [7]): 0.531 µM; LC50 (lethal concentration, 50% net cell kill) (NCI/ADR-RES [7]): 6.23 µM; TGI (NCI/ADR-RES [7]): 2.15 µM; growth at 100 µM (U-251): -50%; growth at 10 µM (LOX IMVI): -83%; growth at 1 µM (BT-549 [8]): 79%; growth at 0.1 µM (OVCAR-8): 101%; growth at 100 µM (CAKI-1): -75%; growth at 0.01 µM (MCF7 [9]): 90%; growth at 10 µM (MDA-MB-435): -55.9%; growth at 100 µM (786-0): -90%; growth at 0.01 µM (NCI/ADR-RES [10]): 99% |
| Cc1ccc2nc(Nc3c(C)cccc3C)sc2c1 | 66% | 37.1% | 45.8% | > 100 µM | > 100 µM | 104% | 0.92 µM | > 100 µM | > 100 µM | 44% | 91% | 36% | 60% | 39% | 53% | 9% | 37% | > 100 µM | > 100 µM | > 100 µM | growth at 0.1 µM (OVCAR-4): 89%; growth at 100 µM (SR): 22%; LC50 (M14 [5]): > 100 µM; TGI (M14 [5]): > 100 µM; growth at 10 µM (HCT-15 [6]): 23%; GI50 (NCI/ADR-RES [7]): 0.639 µM; LC50 (lethal concentration, 50% net cell kill) (NCI/ADR-RES [7]): > 100 µM; TGI (NCI/ADR-RES [7]): > 100 µM; growth at 100 µM (U-251): 31%; growth at 10 µM (LOX IMVI): 23%; growth at 1 µM (BT-549 [8]): 63%; growth at 0.1 µM (OVCAR-8): 105%; growth at 100 µM (CAKI-1): 42%; growth at 0.01 µM (MCF7 [9]): 90%; growth at 10 µM (MDA-MB-435): -23.7%; growth at 100 µM (786-0): 60%; growth at 0.01 µM (NCI/ADR-RES [10]): 98% |
